Test results published in ChEMBL document CHEMBL2040825, “Synthesis and cytotoxicity of 3,4-disubstituted-5-(3,4,5-trimethoxyphenyl)-4H-1,2,4-triazoles and novel 5,6-dihydro-[1,2,4]triazolo[3,4-b][1,3,4]thiadiazole derivatives bearing 3,4,5-trimethoxyphenyl moiety” (Bioorg Med Chem Lett, 2012).

Columns and labels:
Format in all cases: functional, cell-based
[1] = tested on: HepG2; assay: Cytotoxicity against human HepG2 cells after 48 hrs by MTT assay; conditions: HepG2, 48 h
Outline: (§1)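 Cells grown in DMEM with 10% FBS and passaged by trypsinization at 70-80% confluence. Seeding density was 8 × 10^4 cells/well for MKN45, HT-29 and MCF-7 and 5 × 10^4 cells/well for HepG2, then 24 h attachment at 37 °C. Compounds from 10 mM DMSO stock were diluted in medium and applied for 48 h at 37 °C, with 0.1% DMSO as negative control.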

[2] = tested on: MKN-45; assay: Cytotoxicity against human MKN45 cells after 48 hrs by MTT assay; conditions: MKN-45, 48 h; outline: as §1
[3] = tested on: HT-29; assay: Cytotoxicity against human HT-29 cells after 48 hrs by MTT assay; conditions: HT-29, 48 h; outline: as §1
[4] = tested on: MCF7; assay: Cytotoxicity against human MCF7 cells after 48 hrs by MTT assay; conditions: MCF7, 48 h; outline: as §1

Compound	IC50 [1] [µM]	IC50 [2] [µM]	IC50 [3] [µM]	IC50 [4] [µM]
CCOC(=O)CC1(c2ccccc2)Nn2c(nnc2-c2cc(OC)c(OC)c(OC)c2)S1 (stereo not given)	> 200	> 200	> 200	> 200
COc1cc(-c2nnc(SCc3ccccc3Cl)n2/N=C/c2ccccc2)cc(OC)c1OC	31.7	> 200	> 200	> 200
COc1cc(-c2nnc(SCc3ccccc3)n2/N=C/c2ccccc2)cc(OC)c1OC	> 200	> 200	> 200	> 200
COc1ccc(/C=N/n2c(SCc3ccc(F)cc3)nnc2-c2cc(OC)c(OC)c(OC)c2)c(OC)c1	> 200	> 200	126	> 200
COc1ccc(C2(CC(=O)c3ccc(C)cc3)Nn3c(nnc3-c3cc(OC)c(OC)c(OC)c3)S2)c(OC)c1 (stereo not given)	3.17	13.8	66.8	10.9
COc1cc(-c2nnc3n2NC(CC(=O)c2ccc(C)cc2)(c2ccccc2)S3)cc(OC)c1OC (stereo not given)	0.58	7.47	151	> 200
COc1ccc(/C=N/n2c(SC)nnc2-c2cc(OC)c(OC)c(OC)c2)c(OC)c1	> 200	> 200	144	> 200
COc1cccc2c1C(=O)c1c(O)c3c(c(O)c1C2=O)C[C@@](O)(C(=O)CO)C[C@@H]3O[C@H]1C[C@H](N)[C@H](O)[C@H](C)O1 [DOXORUBICIN]	5.57	0.168	–	–
CCOC(=O)CSc1nnc(-c2cc(OC)c(OC)c(OC)c2)n1/N=C/c1ccc(OC)cc1OC	> 200	> 200	> 200	> 200
COc1cc(-c2nnc(SCc3ccc(F)cc3)n2/N=C/c2ccccc2)cc(OC)c1OC	> 200	> 200	> 200	> 200
COc1ccc(/C=N/n2c(SCc3ccccc3)nnc2-c2cc(OC)c(OC)c(OC)c2)c(OC)c1	60.9	49	> 200	153
COc1cc(-c2nnc(SC)n2/N=C/c2ccccc2)cc(OC)c1OC	> 200	28.5	> 200	> 200
COc1ccc(/C=N/n2c(SCc3ccccc3Cl)nnc2-c2cc(OC)c(OC)c(OC)c2)c(OC)c1	> 200	> 200	> 200	63.7
